{"source": "ChEMBL document CHEMBL1687848", "about": "“In vitro effect of qnrA1, qnrB1, and qnrS1 genes on fluoroquinolone activity against isogenic Escherichia coli isolates with mutations in gyrA and parC” (2011)", "type_in_all_cases": "functional", "key": {"Escherichia coli [1]": {"test_system": "Escherichia coli", "experiment": "Ratio of mutant prevention concentration to MIC for Escherichia coli ATCC 25922 expressing qnrB gene and pBK-QnrB1", "summary_of_the_method": "(§1)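 MIC: broth microdilution per CLSI, in duplicate. The ratio is MPC over MIC. Strains are E. coli ATCC 25922 or its GyrA Ser83Leu gene-replacement mutant, with qnr genes on pBK-CMV introduced by electroporation.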"}, "Escherichia coli [2]": {"test_system": "Escherichia coli", "experiment": "Antibacterial activity against Escherichia coli ATCC 25922 expressing qnrA gene and pBK-QnrA1 assessed as earliest time required to resistant colonies visible one step below mutant prevention concentration"}, "Escherichia coli [3]": {"test_system": "Escherichia coli", "experiment": "Antibacterial activity against qnrA gene expressing Escherichia coli ATCC 25922 harboring ParC S80R mutant and pBK-QnrA1 by broth microdilution method"}, "Escherichia coli [4]": {"test_system": "Escherichia coli", "experiment": "Antibacterial activity against Escherichia coli ATCC 25922 harboring GyrA S83L mutant assessed as earliest time required to resistant colonies visible one step below mutant prevention concentration"}, "Escherichia coli [5]": {"test_system": "Escherichia coli", "experiment": "Antibacterial activity against Escherichia coli ATCC 25922 assessed as resistant colonies recovered one step below mutant prevention concentration", "summary_of_the_method": "(§2)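 Resistant colonies recovered from Mueller-Hinton plates one concentration step below the MPC for each fluoroquinolone were retested for MIC. Mutants taken from plated concentrations closest to the MPC had the QRDRs of gyrA and parC analysed.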"}, "Escherichia coli [6]": {"test_system": "Escherichia coli", "experiment": "Antibacterial activity against Escherichia coli ATCC 25922 expressing qnrS gene and pBK-QnrS1 by broth microdilution method"}, "Escherichia coli [7]": {"test_system": "Escherichia coli", "experiment": "Antibacterial activity against Escherichia coli ATCC 25922 harboring GyrA S83L mutant assessed as resistant colonies recovered one step below mutant prevention concentration", "summary_of_the_method": "as §2"}, "Escherichia coli [8]": {"test_system": "Escherichia coli", "experiment": "Ratio of mutant prevention concentration to MIC for Escherichia coli ATCC 25922 harboring GyrA S83L mutant", "summary_of_the_method": "as §1"}, "Escherichia coli [9]": {"test_system": "Escherichia coli", "experiment": "Antibacterial activity against qnrA gene expressing Escherichia coli ATCC 25922 harboring ParC S80R mutant, ParC S80R mutant and pBK-QnrA1 by broth microdilution method"}, "Escherichia coli [10]": {"test_system": "Escherichia coli", "experiment": "Ratio of mutant prevention concentration to MIC for qnrA gene expressing Escherichia coli ATCC 25922 harboring GyrA S83L mutant and pBK-QnrA1", "summary_of_the_method": "as §1"}, "Escherichia coli [11]": {"test_system": "Escherichia coli", "experiment": "Antibacterial activity against Escherichia coli ATCC 25922 expressing qnrA gene and pBK-QnrA1 assessed as resistant colonies recovered one step below mutant prevention concentration", "summary_of_the_method": "as §2"}, "Escherichia coli [12]": {"test_system": "Escherichia coli", "experiment": "Antibacterial activity against qnrS gene expressing Escherichia coli ATCC 25922 harboring ParC S80R mutant, ParC S80R mutant and pBK-QnrS1 by broth microdilution method"}, "Escherichia coli [13]": {"test_system": "Escherichia coli", "experiment": "Antibacterial activity against qnrS gene expressing Escherichia coli ATCC 25922 harboring GyrA S83L mutant and pBK-QnrS1 assessed as resistant colonies recovered one step below mutant prevention concentration", "summary_of_the_method": "as §2"}, "Escherichia coli [14]": {"test_system": "Escherichia coli", "experiment": "Antibacterial activity against qnrB gene expressing Escherichia coli ATCC 25922 harboring GyrA S83L mutant and pBK-QnrB1 assessed as resistant colonies recovered one step below mutant prevention concentration", "summary_of_the_method": "as §2"}, "Escherichia coli [15]": {"test_system": "Escherichia coli", "experiment": "Ratio of mutant prevention concentration to MIC for Escherichia coli ATCC 25922", "summary_of_the_method": "as §1"}, "Escherichia coli [16]": {"test_system": "Escherichia coli", "experiment": "Antibacterial activity against Escherichia coli ATCC 25922 expressing qnrS gene and pBK-QnrS1 assessed as earliest time required to resistant colonies visible one step below mutant prevention concentration"}, "Escherichia coli [17]": {"test_system": "Escherichia coli", "experiment": "Antibacterial activity against qnrB gene expressing Escherichia coli ATCC 25922 harboring ParC S80R mutant and pBK-QnrB1 by broth microdilution method"}, "Escherichia coli [18]": {"test_system": "Escherichia coli", "experiment": "Antibacterial activity against qnrB gene expressing Escherichia coli ATCC 25922 harboring ParC S80R mutant, ParC S80R mutant and pBK-QnrB1 by broth microdilution method"}, "Escherichia coli [19]": {"test_system": "Escherichia coli", "experiment": "Antibacterial activity against Escherichia coli ATCC 25922 expressing qnrB gene and pBK-QnrB1 assessed as resistant colonies recovered one step below mutant prevention concentration", "summary_of_the_method": "as §2"}, "Escherichia coli [20]": {"test_system": "Escherichia coli", "experiment": "Antibacterial activity against Escherichia coli ATCC 25922 assessed as mutant prevention concentration"}, "Escherichia coli [21]": {"test_system": "Escherichia coli", "experiment": "Antibacterial activity against qnrB gene expressing Escherichia coli ATCC 25922 harboring GyrA S83L mutant and pBK-QnrB1 assessed as mutant prevention concentration"}, "Escherichia coli [22]": {"test_system": "Escherichia coli", "experiment": "Antibacterial activity against Escherichia coli ATCC 25922 expressing qnrB gene and pBK-QnrB1 assessed as mutant prevention concentration"}, "Escherichia coli [23]": {"test_system": "Escherichia coli", "experiment": "Antibacterial activity against qnrB gene expressing Escherichia coli ATCC 25922 harboring GyrA S83L mutant and pBK-QnrB1 by broth microdilution method"}, "Escherichia coli [24]": {"test_system": "Escherichia coli", "experiment": "Antibacterial activity against qnrS gene expressing Escherichia coli ATCC 25922 harboring GyrA S83L mutant and pBK-QnrS1 by broth microdilution method"}, "Escherichia coli [25]": {"test_system": "Escherichia coli", "experiment": "Antibacterial activity against Escherichia coli ATCC 25922 expressing qnrB gene and pBK-QnrB1 by broth microdilution method"}, "Escherichia coli [26]": {"test_system": "Escherichia coli", "experiment": "Antibacterial activity against qnrA gene expressing Escherichia coli ATCC 25922 harboring GyrA S83L mutant and pBK-QnrA1 assessed as earliest time required to resistant colonies visible one step below mutant prevention concentration"}, "Escherichia coli [27]": {"test_system": "Escherichia coli", "experiment": "Antibacterial activity against qnrS gene expressing Escherichia coli ATCC 25922 harboring ParC S80R mutant and pBK-QnrS1 by broth microdilution method"}, "Escherichia coli [28]": {"test_system": "Escherichia coli", "experiment": "Antibacterial activity against Escherichia coli ATCC 25922 expressing qnrB gene and pBK-QnrB1 assessed as earliest time required to resistant colonies visible one step below mutant prevention concentration"}, "Escherichia coli [29]": {"test_system": "Escherichia coli", "experiment": "Antibacterial activity against Escherichia coli ATCC 25922 harboring GyrA S83L mutant and ParC S80R mutant by broth microdilution method"}, "Escherichia coli [30]": {"test_system": "Escherichia coli", "experiment": "Antibacterial activity against qnrA gene expressing Escherichia coli ATCC 25922 harboring GyrA S83L mutant and pBK-QnrA1 assessed as resistant colonies recovered one step below mutant prevention concentration", "summary_of_the_method": "as §2"}, "Escherichia coli [31]": {"test_system": "Escherichia coli", "experiment": "Antibacterial activity against qnrS gene expressing Escherichia coli ATCC 25922 harboring GyrA S83L mutant and pBK-QnrS1 assessed as earliest time required to resistant colonies visible one step below mutant prevention concentration"}, "Escherichia coli [32]": {"test_system": "Escherichia coli", "experiment": "Antibacterial activity against Escherichia coli ATCC 25922 expressing qnrA gene and pBK-QnrA1 by broth microdilution method"}, "Escherichia coli [33]": {"test_system": "Escherichia coli", "experiment": "Antibacterial activity against Escherichia coli ATCC 25922 expressing qnrA gene and pBK-QnrA1 assessed as mutant prevention concentration"}, "Escherichia coli [34]": {"test_system": "Escherichia coli", "experiment": "Ratio of mutant prevention concentration to MIC for Escherichia coli ATCC 25922 expressing qnrA gene and pBK-QnrA1", "summary_of_the_method": "as §1"}, "Escherichia coli [35]": {"test_system": "Escherichia coli", "experiment": "Antibacterial activity against qnrA gene expressing Escherichia coli ATCC 25922 harboring GyrA S83L mutant and pBK-QnrA1 assessed as mutant prevention concentration"}, "Escherichia coli [36]": {"test_system": "Escherichia coli", "experiment": "Ratio of mutant prevention concentration to MIC for qnrS gene expressing Escherichia coli ATCC 25922 harboring GyrA S83L mutant and pBK-QnrS1", "summary_of_the_method": "as §1"}}}
{"smiles": "CCn1cc(C(=O)O)c(=O)c2cc(F)c(N3CCNCC3)cc21", "note": "[NORFLOXACIN]", "values": [{"measurement": "Ratio", "setting": "Escherichia coli [1]", "value": 32}, {"measurement": "Time", "setting": "Escherichia coli [2]", "value": 24, "unit": "h"}, {"measurement": "MBC", "setting": "Escherichia coli [3]", "value": 2, "unit": "µg/mL"}, {"measurement": "MIC", "setting": "Escherichia coli [3]", "value": 0.5, "unit": "µg/mL"}, {"measurement": "Time", "setting": "Escherichia coli [4]", "value": 24, "unit": "h"}, {"measurement": "MIC", "setting": "Escherichia coli [5]", "value": 0.25, "unit": "µg/mL"}, {"measurement": "MBC", "setting": "Escherichia coli [6]", "value": 1, "unit": "µg/mL"}, {"measurement": "MIC", "setting": "Escherichia coli [6]", "value": 0.5, "unit": "µg/mL"}, {"measurement": "MIC", "setting": "Escherichia coli [7]", "value": 2, "unit": "µg/mL"}, {"measurement": "Ratio", "setting": "Escherichia coli [8]", "value": 32}, {"measurement": "MBC", "setting": "Escherichia coli [9]", "value": 64, "unit": "µg/mL"}, {"measurement": "MIC", "setting": "Escherichia coli [9]", "value": 8, "unit": "µg/mL"}, {"measurement": "Ratio", "setting": "Escherichia coli [10]", "value": 16}, {"measurement": "MIC", "setting": "Escherichia coli [11]", "value": 1, "unit": "µg/mL"}, {"measurement": "MBC", "setting": "Escherichia coli [12]", "value": 16, "unit": "µg/mL"}, {"measurement": "MIC", "setting": "Escherichia coli [12]", "value": 8, "unit": "µg/mL"}, {"measurement": "MIC", "setting": "Escherichia coli [13]", "value": 2, "unit": "µg/mL"}, {"measurement": "MIC", "setting": "Escherichia coli [14]", "value": 2, "unit": "µg/mL"}, {"measurement": "Ratio", "setting": "Escherichia coli [15]", "value": 266.7}, {"measurement": "Time", "setting": "Escherichia coli [16]", "value": 24, "unit": "h"}, {"measurement": "MBC", "setting": "Escherichia coli [17]", "value": 0.5, "unit": "µg/mL"}, {"measurement": "MIC", "setting": "Escherichia coli [17]", "value": 0.5, "unit": "µg/mL"}, {"measurement": "MBC", "setting": "Escherichia coli [18]", "value": 4, "unit": "µg/mL"}, {"measurement": "MIC", "setting": "Escherichia coli [18]", "value": 4, "unit": "µg/mL"}, {"measurement": "MIC", "setting": "Escherichia coli [19]", "value": 0.5, "unit": "µg/mL"}, {"measurement": "Activity", "setting": "Escherichia coli [20]", "value": 4, "unit": "µg/mL"}, {"measurement": "Activity", "setting": "Escherichia coli [21]", "value": 16, "unit": "µg/mL"}, {"measurement": "Activity", "setting": "Escherichia coli [22]", "value": 8, "unit": "µg/mL"}, {"measurement": "MBC", "setting": "Escherichia coli [23]", "value": 1, "unit": "µg/mL"}, {"measurement": "MIC", "setting": "Escherichia coli [23]", "value": 1, "unit": "µg/mL"}, {"measurement": "MBC", "setting": "Escherichia coli [24]", "value": 4, "unit": "µg/mL"}, {"measurement": "MIC", "setting": "Escherichia coli [24]", "value": 2, "unit": "µg/mL"}, {"measurement": "MBC", "setting": "Escherichia coli [25]", "value": 0.5, "unit": "µg/mL"}, {"measurement": "MIC", "setting": "Escherichia coli [25]", "value": 0.25, "unit": "µg/mL"}, {"measurement": "Time", "setting": "Escherichia coli [26]", "value": 24, "unit": "h"}, {"measurement": "MBC", "setting": "Escherichia coli [27]", "value": 0.5, "unit": "µg/mL"}, {"measurement": "MIC", "setting": "Escherichia coli [27]", "value": 0.5, "unit": "µg/mL"}, {"measurement": "Time", "setting": "Escherichia coli [28]", "value": 48, "unit": "h"}, {"measurement": "MBC", "setting": "Escherichia coli [29]", "value": 2, "unit": "µg/mL"}, {"measurement": "MIC", "setting": "Escherichia coli [29]", "value": 2, "unit": "µg/mL"}, {"measurement": "MIC", "setting": "Escherichia coli [30]", "value": 8, "unit": "µg/mL"}, {"measurement": "Time", "setting": "Escherichia coli [31]", "value": 24, "unit": "h"}, {"measurement": "MBC", "setting": "Escherichia coli [32]", "value": 1, "unit": "µg/mL"}, {"measurement": "MIC", "setting": "Escherichia coli [32]", "value": 0.5, "unit": "µg/mL"}, {"measurement": "Activity", "setting": "Escherichia coli [33]", "value": 8, "unit": "µg/mL"}, {"measurement": "Ratio", "setting": "Escherichia coli [34]", "value": 16}, {"measurement": "Activity", "setting": "Escherichia coli [35]", "value": 16, "unit": "µg/mL"}, {"measurement": "Ratio", "setting": "Escherichia coli [36]", "value": 16}]}
